Reference: ChEMBL document CHEMBL4219224, “Structure based drug design and in vitro metabolism study: Discovery of N-(4-methylthiophenyl)-N,2-dimethyl-cyclopenta[d]pyrimidine as a potent microtubule targeting agent” (Bioorg Med Chem, 2018)

Experiments:
786-0 = experiment: Growth inhibition of human 786-0 cells incubated for 48 hrs by sulforhodamine B assay; assay type: functional; details: 786-0, 48 h
HT-29 = experiment: Growth inhibition of human HT-29 cells incubated for 48 hrs by sulforhodamine B assay; assay type: functional; details: HT-29, 48 h
BT-549 = experiment: Growth inhibition of human BT549 cells incubated for 48 hrs by sulforhodamine B assay; assay type: functional; details: BT-549, 48 h
OVCAR-4 = experiment: Growth inhibition of human OVCAR4 cells incubated for 48 hrs by sulforhodamine B assay; assay type: functional; details: OVCAR-4, 48 h
HeLa [1] = experiment: Antiproliferative activity against human HeLa cells expressing wild type beta3 tubulin by SRB assay; assay type: functional, cell-based
NCI/ADR-RES = experiment: Growth inhibition of human NCI/ADR-RES cells incubated for 48 hrs by sulforhodamine B assay; assay type: functional
SK-MEL-2 = experiment: Growth inhibition of human SK-MEL-2 cells incubated for 48 hrs by sulforhodamine B assay; assay type: functional; details: SK-MEL-2, 48 h
SK-MEL-28 = experiment: Growth inhibition of human SK-MEL-28 cells incubated for 48 hrs by sulforhodamine B assay; assay type: functional; details: SK-MEL-28, 48 h
IGROV-1 = experiment: Growth inhibition of human IGROV1 cells incubated for 48 hrs by sulforhodamine B assay; assay type: functional; details: IGROV-1, 48 h
SW-620 = experiment: Growth inhibition of human SW620 cells incubated for 48 hrs by sulforhodamine B assay; assay type: functional; details: SW-620, 48 h
A549 = experiment: Growth inhibition of human A549/ATCC cells incubated for 48 hrs by sulforhodamine B assay; assay type: functional; details: A549, 48 h
Hs-578T = experiment: Growth inhibition of human Hs578T cells incubated for 48 hrs by sulforhodamine B assay; assay type: functional
MDA-MB-435 (human) = experiment: Antiproliferative activity against human MDA-MB-435 cells by SRB assay
SR = experiment: Growth inhibition of human SR cells incubated for 48 hrs by sulforhodamine B assay; assay type: functional
MDA-MB-468 = experiment: Growth inhibition of human MDA-MB-468 cells incubated for 48 hrs by sulforhodamine B assay; assay type: functional; details: MDA-MB-468, 48 h
CAKI-1 = experiment: Growth inhibition of human Caki1 cells incubated for 48 hrs by sulforhodamine B assay; assay type: functional; details: CAKI-1, 48 h
SNB-75 = experiment: Growth inhibition of human SNB75 cells incubated for 48 hrs by sulforhodamine B assay; assay type: functional; details: SNB-75, 48 h
PC-3 = experiment: Growth inhibition of human PC3 cells incubated for 48 hrs by sulforhodamine B assay; assay type: functional; details: PC-3, 48 h
OVCAR-8 = experiment: Growth inhibition of human OVCAR8 cells incubated for 48 hrs by sulforhodamine B assay; assay type: functional; details: OVCAR-8, 48 h
NCI-H322M = experiment: Growth inhibition of human NCI-H322M cells incubated for 48 hrs by sulforhodamine B assay; assay type: functional
Bos taurus [2] = species: Bos taurus; experiment: Inhibition of [3H]colchicine binding to bovine brain tubulin at 1 uM measured after 10 mins by scintillation counting method relative to control
Summary of the method: (§1)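 Reactions of 0.1 mL held 1.0 μM bovine brain tubulin, 5.0 μM [3H]colchicine, inhibitor at 1.0 or 5.0 μM, colchicine-binding stabilizing components and 5% DMSO, assembled on ice with tubulin added last. Incubated 10 min at 37 °C, stopped with ice water, filtered through DEAE-cellulose filters. Bound radiolabel counted by scintillation.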

HCT-116 = experiment: Growth inhibition of human HCT116 cells incubated for 48 hrs by sulforhodamine B assay; assay type: functional; details: HCT-116, 48 h
NCI-H522 = experiment: Growth inhibition of human NCI-H522 cells incubated for 48 hrs by sulforhodamine B assay; assay type: functional; details: NCI-H522, 48 h
HeLa [3] = experiment: Resistance index, ratio of IC50 for human HeLa cells expressing wild type beta3 tubulin to IC50 for human HeLa cells; assay type: functional
Summary of the method: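 Antiproliferative IC50 by SRB assay (cellular protein) in each isogenic pair: SK-OV-3 parental versus Pgp-expressing, and parental HeLa versus wild-type βIII-tubulin-expressing HeLa. Rr is the IC50 ratio of the modified line to the parental line. At least three independent experiments, each in triplicate, mean ± SD.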

Bos taurus [4] = species: Bos taurus; experiment: Inhibition of [3H]colchicine binding to bovine brain tubulin at 5 uM measured after 10 mins by scintillation counting method relative to control; summary of the method: as §1
SF-295 = experiment: Growth inhibition of human SF295 cells incubated for 48 hrs by sulforhodamine B assay; assay type: functional; details: SF-295, 48 h

`CSc1ccc(N(C)c2nc(C)nc3c2CCC3)cc1` was tested, and the GI50 (786-0) was less than 10 nM, the GI50 (HT-29) was less than 10 nM and the GI50 (BT-549) was less than 10 nM. The GI50 (OVCAR-4) was less than 10 nM, the IC50 (HeLa [1]) was 5.3 nM and the GI50 (NCI/ADR-RES) was less than 10 nM. The GI50 (SK-MEL-2) was less than 10 nM, the GI50 (SK-MEL-28) was greater than 10 µM and the GI50 (IGROV-1) was less than 10 nM. It also gave a GI50 (SW-620) of less than 10 nM, a GI50 (A549) of less than 10 nM and a GI50 (Hs-578T) of less than 10 nM. It also gave an IC50 (MDA-MB-435 (human)) of 4.6 nM, a GI50 (SR) of less than 10 nM and a GI50 (MDA-MB-468) of less than 10 nM. It also gave a GI50 (CAKI-1) of less than 10 nM, a GI50 (SNB-75) of less than 10 nM and a GI50 (PC-3) of less than 10 nM. For the same compound, the GI50 (OVCAR-8) was less than 10 nM, the GI50 (NCI-H322M) was greater than 10 µM and the inhibition (Bos taurus [2]) was 74%. For the same compound, the GI50 (HCT-116) was less than 10 nM, the GI50 (NCI-H522) was less than 10 nM and the “Ratio IC50” value (HeLa [3]) was 0.8. For the same compound, the inhibition (Bos taurus [4]) was 92% and the GI50 (SF-295) was less than 10 nM.
